Data on one molecule can be found in ChEMBL document CHEMBL4308829, “Design and Synthesis of Novel Positive Allosteric Modulators of α7 Nicotinic Acetylcholine Receptors with the Ability To Rescue Auditory Gating Deficit in Mice” (J Med Chem, 2018).

The source made the active and inactive calls. No cut-off for these calls is given here.

Data set [1] deals with T1, Neuronal acetylcholine receptor subunit alpha-7 (Homo sapiens, UniProt P36544). The experiment in a line: Positive allosteric modulation of human alpha7 nAChR expressed in Xenopus laevis oocytes assessed as increase in acetylcholine-induced channel current at -90 mV holding potential preincubated for 2 mins followed by co-application with acetylcholine for 10 secs by two-electrode voltage clamp method. It counts as cell-based.

Data set [2] addresses T1, Neuronal acetylcholine receptor subunit alpha-7. Put plainly: Positive allosteric modulation of human alpha7 nAChR expressed in Xenopus laevis oocytes assessed as increase in acetylcholine-induced channel current by measuring maximum efficacy of acetylcholine at 10 uM at -90 mV holding potential preincubated for 2 mins followed by co-application with acetylcholine for 10 secs by two-electrode voltage clamp method (reference value: 109 +/- 2%). The class given is cell-based.

For data set [3], the target named is Neuronal acetylcholine receptor; alpha3/beta4 (Rattus norvegicus) (UniProt P04757+P12392). The experiment in a line: Positive allosteric modulation of rat alpha3beta4 nAChR expressed in Xenopus laevis oocytes assessed as increase in acetylcholine-induced channel current at 10 uM at -90 mV holding potential by two-electrode voltage clamp method. The class given is cell-based. An outline of the steps: (§1)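 Rat α3β4 or α4β2 subunit cRNAs (~2 ng total, 1:1) injected into oocytes, which were kept at 16 °C in ND96. Two-electrode voltage clamp at -90 mV, 24-72 h post-injection, in Ringer's containing atropine at room temperature.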

The target in data set [4] is Neuronal acetylcholine receptor; alpha4/beta2 (Rattus norvegicus) (UniProt P09483+P12390). Put plainly: Positive allosteric modulation of rat alpha4beta2 nAChR expressed in Xenopus laevis oocytes assessed as increase in acetylcholine-induced channel current at 10 uM at -90 mV holding potential by two-electrode voltage clamp method. It counts as cell-based. An outline of the steps:
as §1

The target in data set [5] is T1, Neuronal acetylcholine receptor subunit alpha-7. The experiment in a line: Induction of desensitization of human alpha7 nAChR expressed in Xenopus laevis oocytes assessed as acetylcholine-induced channel desensitization time constant at 10 uM at -90 mV holding potential by two-electrode voltage clamp method (reference value: 5.56 +/- 1.27). It counts as cell-based.

Data set [6] has as its target Glutamate NMDA receptor; Grin1/Grin2b (Rattus norvegicus) (UniProt P35439+Q00960). Put plainly: Positive allosteric modulation of rat GluN1/GluN2B receptor expressed in Xenopus laevis oocytes assessed as increase in glycine/glutamate-induced channel current 10 uM by two-electrode voltage clamp method. It counts as cell-based.
A short description of data set [7]: Apparent clearance in rat at 60 mg/kg, po by LC-MS/MS analysis. The class given is ADME, organism-based. Particulars: in vivo. The procedure, abridged:
(§2)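 Rat plasma stored at -20 °C, spiked with internal standard, protein-precipitated with methanol, centrifuged and filtered before LC-MS/MS. C18 column at 40 °C, acetonitrile/0.1% formic acid (80:20) isocratic at 0.5 mL/min. Positive ESI with MRM m/z 400.0->129.9. Parameters taken per rat by non-compartmental analysis, n = 3.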

Data set [8] concerns the target Voltage-gated inwardly rectifying potassium channel KCNH2 (Homo sapiens, UniProt Q12809). Put plainly: Inhibition of human ERG expressed in HEK293 cells up to 30 uM at -80 mV holding potential by whole-cell patch clamp assay. The class given is cell-based. An outline of the steps: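 HEK293 cells stably expressing hERG, whole-cell clamp at room temperature. Holding -80 mV, step to +20 mV for 2 s, then -40 mV for 1.6 s, repeated every 10 s. Compound perfused at 1-30 µM, with 100 nM cisapride as reference. Peak -40 mV tail currents normalized to control, n = 4.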

A short description of data set [9]: Cmax in rat at 3 mg/kg, iv by LC-MS/MS analysis. It counts as ADME, organism-based. Details: dose 3 mg/kg, route intravenous. The following applies: in vivo. The procedure, abridged:
as §2

A short description of data set [10]: AUCinfinity in rat at 3 mg/kg, iv by LC-MS/MS analysis. It counts as ADME, organism-based. Details: dose 3 mg/kg, route intravenous, time infinity. The following applies: in vivo. The procedure, abridged:
as §2

The nature of data set [11]: MRT in rat at 3 mg/kg, iv by LC-MS/MS analysis. The following applies: in vivo. The class given is ADME, organism-based. The procedure, abridged:
as §2

Data set [12] is described as follows: Half life in rat at 60 mg/kg, po by LC-MS/MS analysis. It counts as ADME, organism-based. Particulars: in vivo. The procedure, abridged:
as §2

Data set [13] can be described thus: AUCinfinity in rat at 60 mg/kg, po by LC-MS/MS analysis. It counts as ADME, organism-based. Also on record: dose 60 mg/kg, time infinity, route oral. The following applies: in vivo. The procedure, abridged: as §2
Data set [14] can be described thus: MRT in rat at 60 mg/kg, po by LC-MS/MS analysis. The class given is ADME, organism-based. The following applies: in vivo. The procedure, abridged: as §2
A short description of data set [15]: Oral bioavailability in rat at 60 mg/kg by LC-MS/MS analysis. The class given is ADME, organism-based. The following applies: in vivo. The procedure, abridged:
as §2

Data set [16] can be described thus: Plasma concentration in C57BL/6J mouse at 1 mg/kg, ip after 8 hrs by LC-MS/MS analysis. The class given is ADME, organism-based. An outline of the steps:
(§3)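 C57BL/6J mice given 1 mg/kg i.p. from a 0.4 mg/mL solution in 10% DMSO/50% PEG400/40% SBECD. Plasma and brain taken at 0.5, 2 and 8 h. Samples mixed with internal standard in methanol/acetonitrile (1:1), centrifuged and diluted 10x in methanol:water with 0.1% FA, then measured by HPLC-MS-MS. n = 3; ratio is brain over plasma concentration.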

Data set [17] can be described thus: Drug uptake in C57BL/6J mouse brain at 1 mg/kg, ip after 0.5 hrs by LC-MS/MS analysis. The following applies: read-out: Drug uptake. It counts as ADME, organism-based. An outline of the steps: as §3
Data set [18] is described as follows: Ratio of drug level in C57BL/6J mouse brain to plasma at 1 mg/kg, ip after 2 hrs by LC-MS/MS analysis. The class given is ADME, organism-based. Particulars: read-out: BPR. An outline of the steps:
as §3

A short description of data set [19]: Ratio of drug level in C57BL/6J mouse brain to plasma at 1 mg/kg, ip after 8 hrs by LC-MS/MS analysis. Particulars: read-out: BPR. The class given is ADME, organism-based. The procedure, abridged:
as §3

Data set [20] has as its system Mus musculus. Put plainly: Anti-schizophrenic activity in C57BL/6J mouse assessed as protection against MK-801-induced auditory gating deficit by measuring prepulse inhibition impairment at 0.1 mg/kg, ip at 8 to 16 dB prepulse intensity (reference value: 11%). The class given is functional. Also on record: scale not given: the % may be the effect or the level left.

Data set [21] relates to Mus musculus. The experiment in a line: Anti-schizophrenic activity in C57BL/6J mouse assessed as protection against MK-801-induced auditory gating deficit by measuring prepulse inhibition impairment at 0.3 mg/kg, ip at 8 to 16 dB prepulse intensity (reference value: 11%). The class given is functional. Also on record: scale not given: the % may be the effect or the level left.

Data set [22] relates to Mus musculus. Put plainly: Anti-schizophrenic activity in C57BL/6J mouse assessed as protection against MK-801-induced auditory gating deficit by measuring prepulse inhibition impairment at 1 mg/kg, ip at 8 to 16 dB prepulse intensity pretreated for 30 mins followed by MK-801 treatment and measured after 30 mins (reference value: 8.7%). The class given is functional. Also on record: scale not given: the % may be the effect or the level left.

T1 sequence (P36544 whole entry): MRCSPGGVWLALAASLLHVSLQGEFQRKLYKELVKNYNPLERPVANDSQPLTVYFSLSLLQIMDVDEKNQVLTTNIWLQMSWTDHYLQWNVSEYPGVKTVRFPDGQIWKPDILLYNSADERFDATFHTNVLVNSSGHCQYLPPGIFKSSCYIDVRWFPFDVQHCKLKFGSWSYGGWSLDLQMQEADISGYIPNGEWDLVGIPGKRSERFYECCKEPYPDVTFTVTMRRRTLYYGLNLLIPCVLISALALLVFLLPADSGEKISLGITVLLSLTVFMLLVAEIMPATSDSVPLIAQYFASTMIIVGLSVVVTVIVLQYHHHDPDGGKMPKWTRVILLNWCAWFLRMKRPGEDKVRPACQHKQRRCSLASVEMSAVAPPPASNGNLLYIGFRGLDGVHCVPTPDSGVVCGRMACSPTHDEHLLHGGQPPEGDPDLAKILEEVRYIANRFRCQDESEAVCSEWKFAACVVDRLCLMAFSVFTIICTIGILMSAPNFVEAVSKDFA
Sequence of Voltage-gated inwardly rectifying potassium channel KCNH2 (Q12809 whole entry, the tested form may be a part): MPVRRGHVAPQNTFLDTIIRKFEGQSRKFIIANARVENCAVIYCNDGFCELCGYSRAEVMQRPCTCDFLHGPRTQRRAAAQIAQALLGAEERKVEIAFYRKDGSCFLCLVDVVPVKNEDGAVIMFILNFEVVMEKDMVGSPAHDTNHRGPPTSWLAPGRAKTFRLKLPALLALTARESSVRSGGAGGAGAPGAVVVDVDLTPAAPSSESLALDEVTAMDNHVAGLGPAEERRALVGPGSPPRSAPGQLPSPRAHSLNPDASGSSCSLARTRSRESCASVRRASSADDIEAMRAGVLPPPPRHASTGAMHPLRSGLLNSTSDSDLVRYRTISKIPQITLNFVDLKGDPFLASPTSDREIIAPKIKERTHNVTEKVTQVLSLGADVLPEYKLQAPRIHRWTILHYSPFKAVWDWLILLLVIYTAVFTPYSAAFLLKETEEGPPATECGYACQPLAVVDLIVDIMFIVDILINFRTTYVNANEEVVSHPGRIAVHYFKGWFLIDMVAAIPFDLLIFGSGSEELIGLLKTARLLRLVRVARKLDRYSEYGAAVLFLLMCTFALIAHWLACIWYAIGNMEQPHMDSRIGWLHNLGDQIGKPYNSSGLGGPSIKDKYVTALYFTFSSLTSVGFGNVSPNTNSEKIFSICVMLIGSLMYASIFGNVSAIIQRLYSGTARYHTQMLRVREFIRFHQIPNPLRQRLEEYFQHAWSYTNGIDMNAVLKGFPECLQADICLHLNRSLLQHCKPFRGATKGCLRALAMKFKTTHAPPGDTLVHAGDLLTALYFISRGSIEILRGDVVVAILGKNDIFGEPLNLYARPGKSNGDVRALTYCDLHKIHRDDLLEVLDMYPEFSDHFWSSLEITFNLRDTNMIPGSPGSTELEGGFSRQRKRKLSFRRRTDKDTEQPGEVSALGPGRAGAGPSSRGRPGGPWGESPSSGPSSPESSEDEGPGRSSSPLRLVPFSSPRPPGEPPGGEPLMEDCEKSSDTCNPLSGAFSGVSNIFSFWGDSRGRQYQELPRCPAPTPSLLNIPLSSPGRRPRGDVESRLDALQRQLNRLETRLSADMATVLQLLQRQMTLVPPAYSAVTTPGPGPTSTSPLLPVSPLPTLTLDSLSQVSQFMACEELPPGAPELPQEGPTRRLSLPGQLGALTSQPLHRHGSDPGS

For `Cc1cccc(Cl)c1-n1cnc2nc(SCc3ccccc3)sc2c1=O`, the Activity result in data set [1] was “Dose-dependent effect”; in data set [5] it was 6.54; with Mus musculus [20], 22%; in the data set with Mus musculus [21], 26%; in the data set with Mus musculus [22], 30%. Moreover, the maximal effect (Emax) in [2] amounted to 1540%. Also, the result in [3], in data set [4] and in [6] was inactive. The CL/F in data set [7] turned out to be 1 mL/min/kg. For the same molecule, the “inhibition (INH)” value in data set [8] is “Not Active”. The Cmax in [9] was 700 ng/mL. The AUC(0-inf) in data set [10] worked out at 680 ng·h/mL; in data set [13], 1100 ng·h/mL. Besides, the MRT in [11] turned out to be 7 h; in data set [14], 9.5 h. The half-life in data set [12] is 7.4 h. In data set [15], this molecule had a bioavailability of 8%. In [16], this molecule displayed a concentration at 8 h of 0.9 ng/mL. Besides, the concentration at 0.5 h in [17] was found to be 84.7 ng/g. Further, in data set [18], the Kp at 2 h stood at 2.7. The Kp at 8 h in data set [19] turned out to be 2.3.
